# In ChEMBL document CHEMBL4007452, “Discovery of an Orally Selective Inhibitor of Signal Transducer and Activator of Transcription 3 Using Advanced Multiple Ligand Simultaneous Docking” (J Med Chem, 2017):
# Calls of active or inactive are those of the source. No cut-off for these calls is given here.
# Tests used:
# [1] = Antiproliferative activity against human BkPC-3 cells after 24 hrs by MTT assay; type: functional, cell-based; details: BkPC-3, 24 h
# In short: (§1)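 Cells were seeded at 3000 per well and incubated 24 h at 37 °C. Compounds were added in triplicate with 10% FBS: 0.1-10 or 0.1-20 µM for cancer lines, 3.125-400 µM for MCF-10A. Viability was read by MTT absorbance at 595 nm, with IC50 fitted from the curves. DMSO stocks were 20 mM.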
# [2] = molecular target: Epidermal growth factor receptor (Homo sapiens) (UniProt P00533); assay: Inhibition of EGFR in human MDA-MB-231 cells assessed as reduction in p-Akt level at 2.5 to 5 uM after 12 hrs by immunoblot analysis; type: cell-based
# Chain of Epidermal growth factor receptor (Homo sapiens) (P00533 whole entry): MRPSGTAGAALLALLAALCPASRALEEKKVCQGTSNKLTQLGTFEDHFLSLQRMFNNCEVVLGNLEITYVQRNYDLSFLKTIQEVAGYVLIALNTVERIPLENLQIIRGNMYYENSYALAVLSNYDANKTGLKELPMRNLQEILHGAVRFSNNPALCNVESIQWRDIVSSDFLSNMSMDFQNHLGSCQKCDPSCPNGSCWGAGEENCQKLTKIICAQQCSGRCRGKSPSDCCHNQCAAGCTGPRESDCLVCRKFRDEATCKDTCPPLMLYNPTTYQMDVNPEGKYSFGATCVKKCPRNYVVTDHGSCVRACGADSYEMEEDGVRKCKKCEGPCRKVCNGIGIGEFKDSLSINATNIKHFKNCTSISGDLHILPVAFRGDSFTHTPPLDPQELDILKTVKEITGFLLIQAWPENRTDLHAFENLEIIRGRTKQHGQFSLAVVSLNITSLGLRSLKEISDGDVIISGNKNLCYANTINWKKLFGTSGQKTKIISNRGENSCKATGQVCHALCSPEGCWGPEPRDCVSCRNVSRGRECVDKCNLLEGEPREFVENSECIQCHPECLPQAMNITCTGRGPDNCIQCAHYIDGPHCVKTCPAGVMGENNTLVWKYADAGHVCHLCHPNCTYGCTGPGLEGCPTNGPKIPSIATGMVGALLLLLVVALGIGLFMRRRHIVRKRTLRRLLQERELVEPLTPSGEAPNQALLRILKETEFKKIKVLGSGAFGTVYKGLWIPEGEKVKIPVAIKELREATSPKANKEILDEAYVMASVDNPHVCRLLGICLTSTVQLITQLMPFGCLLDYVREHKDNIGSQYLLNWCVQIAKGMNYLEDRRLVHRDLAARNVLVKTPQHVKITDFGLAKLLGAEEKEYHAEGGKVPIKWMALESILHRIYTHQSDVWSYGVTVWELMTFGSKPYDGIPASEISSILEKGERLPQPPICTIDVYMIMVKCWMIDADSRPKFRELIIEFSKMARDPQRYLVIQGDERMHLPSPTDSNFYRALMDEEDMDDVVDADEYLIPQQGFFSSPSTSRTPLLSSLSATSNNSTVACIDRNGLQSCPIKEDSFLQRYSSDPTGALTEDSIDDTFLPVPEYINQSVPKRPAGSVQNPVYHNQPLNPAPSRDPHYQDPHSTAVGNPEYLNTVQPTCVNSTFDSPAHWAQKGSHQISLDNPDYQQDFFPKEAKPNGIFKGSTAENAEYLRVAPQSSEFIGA
# In short: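 MDA-MB-231 cells at 60–80% confluence were treated 12 h with 10% FBS at 2.5-10 µM or 2.5-5 µM, against a DMSO control. Whole-cell lysates were immunoblotted, with bands quantified as percent of control.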
# MDA-MB-231 [3] = assay: Antiproliferative activity against human MDA-MB-231 cells after 24 hrs by MTT assay; type: functional, cell-based; details: MDA-MB-231, 24 h; in short: as §1
# [4] = Antiproliferative activity against human UW288-1 cells after 24 hrs by MTT assay; type: functional, cell-based; details: UW288-1, 24 h; in short: as §1
# U2OS = assay: Antiproliferative activity against human U2OS cells after 24 hrs by MTT assay; type: functional, cell-based; in short: as §1
# [5] = Antiproliferative activity against human UW426 cells after 24 hrs by MTT assay; type: functional, cell-based; details: UW426, 24 h; in short: as §1
# [6] = Cmax in Sprague-Dawley rat plasma at 10 mg/kg, po measured after 24 hrs by UPLC analysis; type: ADME, organism-based; parameters: dose 10 mg/kg, route oral
# In short: (§2)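 Rat plasma sampled from 2 min to 24 h after a single i.v. (1 mg/kg) or p.o. (10 mg/kg) dose. Parameters were derived from the concentration-time profiles. The bioanalytical method was validated to FDA guidelines for selectivity, linearity, LLOQ, accuracy, precision, recovery, matrix effect and stability.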
# [7] = AUC (0 to infinity) in Sprague-Dawley rat plasma at 10 mg/kg, po measured after 24 hrs by UPLC analysis; type: ADME, organism-based; parameters: dose 10 mg/kg, route oral, time infinity; in short: as §2
# Mus musculus [8] = assay: Toxicity in BALB/c nude mouse xenografted with human MDA-MB-231 cells assessed as reduction in body weight at 40 mg/kg, po administered for 32 days; type: organism-based; details: in vivo, 768 h
# In short: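 MDA-MB-231 cells (5 x 10^6) were implanted s.c. in the flank of 6-week-old female athymic BALB/c nude mice. Oral dosing started at a tumor volume of about 100 mm3, with 8 mice per group and a saline vehicle control. […] Body weight was tracked over the 32-day treatment.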
# [9] = Cmax in Sprague-Dawley rat plasma at 1 mg/kg, iv measured after 24 hrs by UPLC analysis; type: ADME, organism-based; parameters: dose 1 mg/kg, route intravenous; in short: as §2
# MDA-MB-231 [10] = assay: Anticancer activity against human MDA-MB-231 cells xenografted in BALB/c nude mouse assessed as reduction in tumor volume at 40 mg/kg, po qd; type: functional, organism-based
# In short: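 Female athymic BALB/c nude mice, 6 weeks old, bearing s.c. flank MDA-MB-231 xenografts (5 x 10^6 cells). Dosing began at about 100 mm3 tumor volume; 8 mice per group, one tumor each. Drug was given orally in saline, with a saline vehicle control, for 32 days. Caliper L and W measured every other day; volume = 0.5236×L×W².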
# [11] = AUC (0 to infinity) in Sprague-Dawley rat plasma at 1 mg/kg, iv measured after 24 hrs by UPLC analysis; type: ADME, organism-based; parameters: dose 1 mg/kg, time infinity, route intravenous; in short: as §2
# Mus musculus [12] = assay: Toxicity in BALB/c nude mouse xenografted with human MDA-MB-231 cells assessed as spleen damage at 40 mg/kg, po qd administered for 32 days by H&E staining based light microscopy; type: organism-based; details: in vivo, 768 h
# In short: (§3)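 6-week-old female athymic SPF BALB/c nude mice received 5 x 10^6 MDA-MB-231 cells s.c. in the flank. Oral treatment began once tumors reached about 100 mm3, with 8 mice per group and a saline vehicle control. […] Treatment lasted 32 days. Heart, liver, spleen, lung and kidney were fixed 48 h in 10% neutral-buffered formaldehyde, paraffin-embedded, cut at 5 µm, H&E-stained and examined by light microscopy.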
# [13] = MRT (0 to t) in Sprague-Dawley rat plasma at 1 mg/kg, iv measured after 24 hrs by UPLC analysis; type: ADME, organism-based; in short: as §2
# Mus musculus [14] = assay: Toxicity in BALB/c nude mouse xenografted with human MDA-MB-231 cells assessed as heart damage at 40 mg/kg, po qd administered for 32 days by H&E staining based light microscopy; type: organism-based; details: in vivo, 768 h; in short: as §3
# [15] = MRT (0 to infinity) in Sprague-Dawley rat plasma at 10 mg/kg, po measured after 24 hrs by UPLC analysis; type: ADME, organism-based; in short: as §2
# [16] = AUC (0 to t) in Sprague-Dawley rat plasma at 10 mg/kg, po measured after 24 hrs by UPLC analysis; type: ADME, organism-based; parameters: time < 24 hr, dose 10 mg/kg, route oral; in short: as §2
# Rattus norvegicus [17] = assay: Apparent volume of distribution in Sprague-Dawley rat plasma at 10 mg/kg, po measured after 24 hrs by UPLC analysis; type: ADME, organism-based; details: in vivo; in short: as §2
# [18] = Tmax in Sprague-Dawley rat plasma at 10 mg/kg, po measured after 24 hrs by UPLC analysis; type: ADME, organism-based
# In short: (§4)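 Rats dosed i.v. or p.o. Plasma concentrations followed from 2 min to 24 h after dosing. The bioanalytical method was validated to FDA guidelines for selectivity, linearity, LLOQ, accuracy, precision, recovery, matrix effect and stability.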
# [19] = AUC (0 to t) in Sprague-Dawley rat plasma at 1 mg/kg, iv measured after 24 hrs by UPLC analysis; type: ADME, organism-based; parameters: dose 1 mg/kg, time < 24 hr, route intravenous; in short: as §2
# [20] = Tmax in Sprague-Dawley rat plasma at 1 mg/kg, iv measured after 24 hrs by UPLC analysis; type: ADME, organism-based; in short: as §4
# Mus musculus [21] = assay: Toxicity in BALB/c nude mouse xenografted with human MDA-MB-231 cells assessed as liver damage at 40 mg/kg, po qd administered for 32 days by H&E staining based light microscopy; type: organism-based; details: in vivo, 768 h; in short: as §3
# [22] = Terminal half life in Sprague-Dawley rat plasma at 1 mg/kg, iv measured after 24 hrs by UPLC analysis; type: ADME, organism-based; details: read-out: beta t1/2 (converted); in short: as §4
# Mus musculus [23] = assay: Toxicity in BALB/c nude mouse xenografted with human MDA-MB-231 cells assessed as lung damage at 40 mg/kg, po qd administered for 32 days by H&E staining based light microscopy; type: organism-based; details: in vivo, 768 h; in short: as §3
# Rattus norvegicus [24] = assay: AUMC (0 to infinity) in Sprague-Dawley rat plasma at 1 mg/kg, iv measured after 24 hrs by UPLC analysis; type: ADME, organism-based; details: in vivo; in short: as §2
# [25] = MRT (0 to infinity) in Sprague-Dawley rat plasma at 1 mg/kg, iv measured after 24 hrs by UPLC analysis; type: ADME, organism-based; in short: as §2
# Rattus norvegicus [26] = assay: AUMC (0 to t) in Sprague-Dawley rat plasma at 1 mg/kg, iv measured after 24 hrs by UPLC analysis; type: ADME, organism-based; details: in vivo; in short: as §2
# [27] = Apparent volume of distribution in Sprague-Dawley rat plasma at 1 mg/kg, iv measured after 24 hrs by UPLC analysis; type: ADME, organism-based; details: read-out: Vz; in short: as §2
# Rattus norvegicus [28] = assay: AUMC (0 to infinity) in Sprague-Dawley rat plasma at 10 mg/kg, po measured after 24 hrs by UPLC analysis; type: ADME, organism-based; details: in vivo; in short: as §2
# Rattus norvegicus [29] = assay: AUMC (0 to t) in Sprague-Dawley rat plasma at 10 mg/kg, po measured after 24 hrs by UPLC analysis; type: ADME, organism-based; details: in vivo; in short: as §2
# [30] = Oral bioavailability in Sprague-Dawley rat at 10 mg/kg measured after 24 hrs by UPLC analysis; type: ADME, organism-based; details: in vivo
# Mus musculus [31] = assay: Toxicity in BALB/c nude mouse xenografted with human MDA-MB-231 cells assessed as kidney damage at 40 mg/kg, po qd administered for 32 days by H&E staining based light microscopy; type: organism-based; details: in vivo, 768 h; in short: as §3
# [32] = Initial plasma concentration in Sprague-Dawley rat at 1 mg/kg, iv measured after 24 hrs by UPLC analysis; type: ADME, organism-based; in short: as §2
# [33] = Terminal half life in Sprague-Dawley rat plasma at 10 mg/kg, po measured after 24 hrs by UPLC analysis; type: ADME, organism-based; details: read-out: beta t1/2 (converted); in short: as §4
# [34] = MRT (0 to t) in Sprague-Dawley rat plasma at 10 mg/kg, po measured after 24 hrs by UPLC analysis; type: ADME, organism-based; in short: as §2
# Mus musculus [35] = assay: Toxicity in BALB/c nude mouse xenografted with […] S180 cells assessed as body weight loss at 1 mg/kg, ip after 13 days relative to vehicle control; type: organism-based; details: in vivo, 312 h
# Mus musculus [36] = assay: Toxicity in BALB/c nude mouse xenografted with […] S180 cells assessed as reduction in kidney size at 1 mg/kg, ip after 21 days; type: organism-based; details: in vivo, 504 h
# Mus musculus [37] = assay: Toxicity in BALB/c nude mouse xenografted with […] S180 cells assessed as reduction in spleen size at 1 mg/kg, ip after 21 days; type: organism-based; details: in vivo, 504 h
# Mus musculus [38] = assay: Toxicity in BALB/c nude mouse xenografted with […] S180 cells assessed as reduction in liver size at 1 mg/kg, ip after 21 days; type: organism-based; details: in vivo, 504 h
# CCRF S-180 = assay: Anticancer activity against […] cells xenografted in BALB/c nude mouse assessed as reduction in tumor weight at 1 mg/kg, ip measured after 21 days relative to vehicle control; type: functional; parameters: scale not given: the % may be the effect or the level left
# In short: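 Male mice, 4 weeks old, given s.c. flank S180 mouse sarcoma cells (3 x 10^6). From day 2, 10 mice per group received saline vehicle, oral drug at 5 mg/kg, or i.p. drug at 1 mg/kg, each dissolved in saline. Therapy ran 21 days; tumor weight and body weight were recorded.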
smiles,measurement,setting,value
CN(CC(=O)N(Cc1ccc(C2CCCCC2)cc1)c1ccc(C(=O)O)c(O)c1)S(=O)(=O)c1c(F)c(F)c(F)c(F)c1F,IC50,[1],6.9 µM
same,inhibition,[2],Active
same,IC50,MDA-MB-231 [3],6.8 µM
same,IC50,[4],9.8 µM
same,IC50,U2OS,8.3 µM
same,IC50,[5],10.2 µM
COc1cc2ncnc(Nc3ccc(F)c(Cl)c3)c2cc1OCCCN1CCOCC1 [GEFITINIB],Cmax,[6],1200 ng/mL
same,AUC(0-inf),[7],2370 ng·h/mL
same,Activity,Mus musculus [8],Non-Toxic
same,Cmax,[9],621 ng/mL
same,Activity,MDA-MB-231 [10],Active
same,AUC(0-inf),[11],501 ng·h/mL
same,Activity,Mus musculus [12],Non-Toxic
same,MRT last at 24 h,[13],2.12 h
same,Activity,Mus musculus [14],Non-Toxic
same,MRT inf,[15],2.49 h
same,AUC(0-t) at 24 h,[16],2360 ng·h/mL
same,Vz,Rattus norvegicus [17],13.2387 L/kg
same,Tmax,[18],1 h
same,AUC(0-t) at 24 h,[19],491 ng·h/mL
same,Tmax,[20],1.98 min
same,Activity,Mus musculus [21],Non-Toxic
same,half-life,[22],2.39 h
same,Activity,Mus musculus [23],Non-Toxic
same,AUMC,Rattus norvegicus [24],1261.5 hr2.ng/ml
same,MRT inf,[25],2.4 h
same,AUMCt,Rattus norvegicus [26],1098 hr2.ng/ml
same,Vd,[27],6.68 L/kg
same,AUMC,Rattus norvegicus [28],5903.9 hr2.ng/ml
same,AUMCt,Rattus norvegicus [29],5649.7 hr2.ng/ml
same,bioavailability,[30],47.4%
same,Activity,Mus musculus [31],Non-Toxic
same,C0 at 24 h,[32],715 ng/mL
same,half-life,[33],2.17 h
same,MRT last at 24 h,[34],2.4 h
COc1cccc2c1C(=O)c1c(O)c3c(c(O)c1C2=O)C[C@@](O)(C(=O)CO)C[C@@H]3O[C@H]1C[C@H](N)[C@H](O)[C@H](C)O1 [DOXORUBICIN],Activity,Mus musculus [35],21.01%
same,Activity,Mus musculus [36],Toxic
same,Activity,Mus musculus [37],Toxic
same,Activity,Mus musculus [38],Toxic
same,Activity,CCRF S-180,52.23%
